Assays:
T2DM patients [1] = conditions: T2DM patients with mean FPG 8–9 mmol/L (144–162 mg/dL); cited from earlier work
[2] = Simulation of steady-state AUC24h using post-hoc CL/F from the final PopPK model; set-up: species or system human
How it was run: (§1)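 Steady state was simulated for 887 Japanese T2DM patients at 12.5, 25, 50 and 100 mg once daily. AUC24h came from individual post-hoc CL/F of the final PopPK model, and ΔUGE24h came from the final PK/PD model. The 50 mg regimen was also summarized by eGFR class (≥90, 60 to <90, 30 to <60 mL/min/1.73 m2). Results are given as median and 2.5th–97.5th percentiles.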

[3] = tested on: Japanese healthy subjects and patients with T2DM; assay: Phase I and clinical pharmacology studies; assay type: in vivo, human
How it was run: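 Oral dosing in three studies. Healthy subjects received single fasted doses of 1–300 mg, or 20–100 mg daily after a standardized meal. T2DM patients received 50 or 100 mg daily for 14 days. A single 50 mg dose was given to T2DM patients grouped by eGFR. Urine was collected for 24 h predose and in postdose intervals, and UGE24h was calculated. Pooled data from 137 subjects were plotted against FPG and AUC24h.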

[4] = cited from earlier work
[5] = cited from earlier work; remark: listed apart in the source
[6] = tested on: T2DM patients with moderate renal impairment; conditions: cited from earlier work
[7] = tested on: Japanese patients with T2DM; assay: Simulation of steady-state ΔUGE24h by the final PK/PD model; set-up: species or system human; conditions: 50 mg once daily
How it was run: as §1

[8] = tested on: Japanese healthy subjects and patients with T2DM; assay: PK/PD maximum effect; assay type: in vivo, human
How it was run: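 Emax model fitted in NONMEM (FOCE with interaction) to pooled healthy-subject and T2DM data from three studies. AUC24h came from noncompartmental analysis, and UGE24h was taken over matching intervals. Emax was modelled as dependent on FAC (FPG × GFR) up to a threshold of 18 000 and constant above it. There was no interindividual variability, and residual error was additive plus proportional. Covariates were added stepwise (P < .05) and removed backward (P < .001), and the model was bootstrapped.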

T2DM patients [9] = conditions: once daily 12.5, 25, 50 and 100 mg, 12 weeks; cited from earlier work
[10] = tested on: Japanese healthy subjects and patients with T2DM; conditions: phase I and clinical pharmacology studies; cited from earlier work
[11] = tested on: Japanese patients with T2DM; conditions: once daily 50 mg for 16 weeks; cited from earlier work
Population PK model = assay type: in vivo, human
How it was run: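 The prior model was built from 534 plasma concentrations in 43 T2DM patients sampled serially after oral dosing. It was a 2-compartment model with first-order absorption (ADVAN4/TRANS4), log-normal interindividual variability and proportional residual error, fitted by FOCE with interaction. It served via $PRIOR to fit trough concentrations from four later studies. Covariates on CL/F were tested stepwise. Plasma drug was measured by LC–MS/MS (LLOQ 1 ng/mL).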

[12] = cited from earlier work; remark: listed apart in the source

OC[C@H]1O[C@@H](c2ccc(Cl)c(Cc3ccc(O[C@H]4CCOC4)cc3)c2)[C@H](O)[C@@H](O)[C@@H]1O [empagliflozin]
Emax (T2DM patients [1]): 120 g/24 h

OC[C@H]1O[C@@H](c2ccc(F)c(Cc3cc4ccccc4s3)c2)[C@H](O)[C@@H](O)[C@@H]1O [ipragliflozin]
higher exposure in moderate renal impairment patients with T2DM ([2]; descriptive comparison of assessed AUC and simulation by final PopPK model): about 20%
change in exposure caused by covariates other than GFR (BSA, TPRO, TBIL) ([2]; final PopPK model): ≤ 10%
increase in AUC24h, moderate renal impairment compared to normal renal function ([2]; simulation, 50 mg once daily, T2DM patients): 1.17 fold
effects on UGE at low doses ([3]; 1 and 3 mg single dose, healthy subjects, Study A): no significant effects
UGE after single and multiple doses ([3]; healthy subjects and T2DM patients, exploratory assessment): dose‐dependent increase
protein binding ex vivo [4]: ~ 96%
oral bioavailability [5]: > 90%
antidiabetic effect [6]: weaker antidiabetic effect
change in ΔUGE24h, moderate renal impairment compared to normal renal function [7]: 0.76 fold
glucose excretion effect versus dose ([8]; above 50 mg daily dose, suggested by PK/PD model): almost reaches the maximum level
Emax of ΔUGE24h: FAC > 18 000 ([8]; population mean, constant above FAC threshold): 107 g/24 h
Emax of ΔUGE24h: FAC ≤ 18 000 ([8]; population mean, reference FPG 100 mg/dL and GFR 90 mL/min): 72.3 g/24 h
fasting plasma glucose (FPG) and HbA1c levels (T2DM patients [9]): dose‐dependent decreases
exposure versus dose [10]: increase dose‐dependently
tolerability [10]: consistently well tolerated
urinary glucose excretion (UGE) versus dose [10]: increase dose‐dependently
decreasing FPG and HbA1c levels versus placebo [11]: superior to a placebo
tolerability [11]: well tolerated
Interindividual variability of CL/F (Population PK model; base model, before covariates): 26.8%
Interindividual variability ω^2: CL (Population PK model; final PopPK model): 0.0533
Vd/F (Population PK model; human, plasma, oral): 39.4 L
first order absorption rate constant Ka (Population PK model; population mean, T2DM patients): 6.38 h⁻¹
oral clearance CL/F (Population PK model; population mean, T2DM patients): 9.47 L/h
urinary excretion ratio of unchanged ipragliflozin [12]: approximately 1%

Reference: article PMC6624389 (British Journal of Clinical Pharmacology, 2019)
